From PubChem BioAssay
An excerpt weighted towards active compounds, which were near 1.5% of everything screened.
LANA-H2B inh = blocks KSHV LANA binding to histone H2A/H2B. Q9QR71. cell-free LANA-H2A/H2B peptide, fluorescence polarization. inhibition, % (concentration not given with the values). 320,000 compounds, 0.6% hits. AID 2629; in the data active = inhibition mostly above about 10%, no sharp cut-off; inactive = mostly below about 6.7%
Target sequence (Q9QR71 whole entry, looked up): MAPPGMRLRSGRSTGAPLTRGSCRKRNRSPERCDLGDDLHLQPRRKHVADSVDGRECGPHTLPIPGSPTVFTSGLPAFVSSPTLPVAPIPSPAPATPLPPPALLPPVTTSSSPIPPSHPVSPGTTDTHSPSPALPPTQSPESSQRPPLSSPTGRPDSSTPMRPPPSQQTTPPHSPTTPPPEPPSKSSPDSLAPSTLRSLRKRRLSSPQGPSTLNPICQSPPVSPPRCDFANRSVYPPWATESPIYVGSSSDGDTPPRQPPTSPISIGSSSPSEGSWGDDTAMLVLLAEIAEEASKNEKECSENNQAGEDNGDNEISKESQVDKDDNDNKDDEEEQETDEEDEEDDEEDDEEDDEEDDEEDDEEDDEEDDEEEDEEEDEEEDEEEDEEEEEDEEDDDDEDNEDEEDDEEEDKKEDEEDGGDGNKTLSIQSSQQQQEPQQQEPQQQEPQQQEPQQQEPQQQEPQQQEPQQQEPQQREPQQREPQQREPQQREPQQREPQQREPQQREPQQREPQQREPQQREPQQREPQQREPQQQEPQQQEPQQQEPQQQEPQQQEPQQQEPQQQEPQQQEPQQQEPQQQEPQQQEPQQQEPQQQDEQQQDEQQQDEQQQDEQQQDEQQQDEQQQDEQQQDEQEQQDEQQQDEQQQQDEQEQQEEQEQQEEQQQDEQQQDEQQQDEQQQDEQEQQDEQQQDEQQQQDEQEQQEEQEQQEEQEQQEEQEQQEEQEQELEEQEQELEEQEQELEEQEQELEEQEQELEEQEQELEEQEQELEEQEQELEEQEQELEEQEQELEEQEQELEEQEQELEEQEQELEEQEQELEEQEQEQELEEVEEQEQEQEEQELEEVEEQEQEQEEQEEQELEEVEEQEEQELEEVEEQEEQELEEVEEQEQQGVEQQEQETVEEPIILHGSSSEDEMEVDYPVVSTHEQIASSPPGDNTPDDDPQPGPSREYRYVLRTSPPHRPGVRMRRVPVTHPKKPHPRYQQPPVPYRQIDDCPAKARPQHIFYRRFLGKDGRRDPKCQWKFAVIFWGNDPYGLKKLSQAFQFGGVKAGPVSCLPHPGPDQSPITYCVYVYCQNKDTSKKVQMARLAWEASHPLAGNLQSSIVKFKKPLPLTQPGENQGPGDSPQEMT
T cell HTS = T cell immune modulators affecting CD8 T cell-vesicle binding; 330,000 compounds, 0.068% hits; response (vesicle binding), % at 7 µM; 2C CD8+ T cell-vesicle binding, flow cytometry; hits give low values;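 active = response, share of CD8 T cells binding vesicles, and their 90th percentile fluorescence all below set limits, cut at about 80% in these data, passing the limit was not always enough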;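 also: values below 100% mean blocked vesicle binding to the CD8+ T cells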
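Read-out – percent CD8+ FL2 mean versus row control · System – murine 2C transgenic CD8+ T lymphocytes · Times – 1.5 h cell–vesicle binding at 37 °C, then 20 min icy labelling · Control set – naked vesicles low, QL9 vesicles with vehicle high · Detection – cytometric PE anti-B7-1 and Alexa647 anti-CD8 signals after 1% paraformaldehyde fixation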
DSG3 Ab inh = inhibitors of pemphigus antibody binding to human desmoglein-3. DSG3-coupled beads, scFv-anti-DSG3-GFP binding, flow cytometry; hits give low values. binding (percent of control), % at 10 µM. 310,000 compounds, 0.48% hits. AID 588358;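 active = binding more than 3 SD below its plate's average and above zero; inconclusive = below that plate limit but binding exactly zero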;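 also: hits lower antibody fragment binding to DSG3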
Arr AP2 block = human beta-arrestin and AP2 interaction inhibition; FITC-arrestin peptide / GST-AP2 beads, flow cytometry; AP2 beta2 appendage carries R879A mutation; inhibition, % at 10 µM; 340,000 compounds, 0.31% hits; AID 504490;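 active = inhibition above a set limit, near 3 SD of compounds lacking own fluorescence, cut at about 54% in these data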
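Material – AP2 appendage R879A on GSH beads · Buffer or medium – PBS with 0.05% Tween 20 and 0.1% BSA · Probe or stimulus – fluorescein-tagged arrestin peptide at 50 nM final · Incubation – compound with beads 12 min RT, then probe 1 h RT · Detection – high-throughput flow cytometry of beads, ex 488, em 535 nm · Evaluation – percent response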
HDAC3 inh = blocks human histone deacetylase 3; O15379; recombinant HDAC3, fluorogenic peptide/trypsin coupled, fluorescence; inhibition, % at 8.3 µM; 320,000 compounds, 0.15% hits; AID 2718; in the data active = inhibition above about 26%, passing the limit was not always enough; inconclusive = no clear call, values can overlap the other calls
Numbers stand for hits; . = inactive; ? = inconclusive; / = not tested or not shown; + = active, no number; ! = not confirmed by another sample.

SMILES | LANA-H2B inh | T cell HTS | DSG3 Ab inh | Arr AP2 block | HDAC3 inh
COc1ccc(-c2cn3nc(SCC(=O)NC4CCCCC4)ccc3n2)cc1 | . | . | . | . | .
CC(=O)Oc1c(C)c(C)c2c(c1C)CC[C@@](C)(CCC[C@H](C)CCC[C@H](C)CCCC(C)C)O2 | . | . | . | . | .
O=[N+]([O-])c1ccc(NCCNc2ccc([N+](=O)[O-])cc2)cc1 | / | / | -6.8 | . | /
Cc1nc2ccccc2c2c1C(=O)NC2=O | 27.4 | . | / | / | .
Fc1ccc(C2Nc3cccc4cccc(c34)N2)cc1 | . | . | . | . | .
CC(=O)NCC1(O)CCCC(C)C1 (stereo not drawn) | 19.3 | . | . | . | .
O=C1CC2C(CCC23OCCO3)c2ccc3ccccc3c21 (stereo not drawn) | / | / | . | . | /
COc1ccccc1C(=O)NCCC(=O)Nc1ccncc1 | . | . | . | . | .
CCNc1cc(O)ccc1C | . | . | . | . | .
COc1ccc(N=C2S/C(=C\c3ccc(OCC(=O)O)cc3)C(=O)N2CCc2c[nH]c3ccccc23)cc1 | / | / | 46 | . | /
CCn1c(C)nc2cc(C(=O)N/N=C/c3ccc(O)c(O)c3O)ccc21 | / | / | 2.7 | . | /
CCOC(=O)c1cc(-c2ccc(/C=C3/C(=O)N(c4ccc(C(=O)O)cc4)N=C3C)o2)ccc1Cl | . | . | 62.6 | . | .
CS(=O)(=O)Nc1cccc(C(=O)OCCCOc2ccc(F)cc2)c1 | . | . | . | . | .
O=C(c1cc2ccccc2o1)N1CCN(c2ccccc2Cl)CC1 | . | . | . | . | .
CCNC(=S)Nc1ccc(C)c(S(=O)(=O)Nc2ccccc2OC)c1 | . | . | . | . | .
COc1ccccc1CNC(=O)COC(=O)/C=C/c1ccc2ccccc2n1 | 17 | . | . | . | .
CCOc1cccc(-c2nn(-c3ccccc3)cc2/C=C(/C#N)C(=O)NCCCn2ccnc2)c1 | . | . | 97 | . | .
Cc1cccc(NC(=O)[C@H](Cc2ccccc2)NC(=O)OCc2ccccc2)c1 | . | . | -3.4 | . | .
Cc1c(N=C2N=C(NC(=O)NC(C)(C)C)c3ccccc32)c(=O)n(-c2ccccc2)n1C | . | 31.6 | . | . | .
COc1ccc(C(=O)Nc2ccc(S(=O)(=O)Nc3nccc(C)n3)cc2)cc1 | . | . | . | . | .
CCC1CCCCN1C(=O)CSc1nnc(N)s1 (stereo not drawn) | . | . | . | . | .
Cc1ccc(C(=O)OCC(=O)NC2CCCC2)cc1C | . | . | . | . | .
CCCc1c(C(=O)Nc2ccc(OC)cc2)cnn1-c1ccccc1 | . | . | / | . | .
COc1cc(C(=O)Nc2nnc(C)s2)c([N+](=O)[O-])cc1OC | . | . | 85.0 | . | .
COc1ccc(C(C(=O)NC2CCCCC2)N(Cc2cccs2)C(=O)Cc2c[nH]c3ccccc23)cc1 (stereo not drawn) | . | . | 30 | . | .
SMILES | LANA-H2B inh | T cell HTS | DSG3 Ab inh | Arr AP2 block | HDAC3 inh
CCOC(=O)CSC1=NC(=O)/C(=C/c2ccc(OC)cc2)S1 | . | . | . | . | 79.8
FC(F)(F)c1nnc(-c2ccccc2)nc1Oc1ccccc1 | . | . | / | . | .
Cc1cccc(NC(=O)CN2C(=O)N/C(=C/c3ccc(C)o3)C2=O)c1 | / | . | . | . | .
CC(=O)c1ccc(NC(=O)c2cn(-c3ccccc3)nc2-c2ccncc2)cc1 | . | . | 69.1 | . | .
Cc1ccc2c(c1)nnn2C1CCN(S(=O)(=O)c2ccc(C(=O)O)cc2)CC1 | 126 | . | . | . | .
Cn1c(NCc2cccs2)nc2ccccc21 | 22 | . | . | . | .
C=CC[C@H](CC(=O)N(CCO)Cc1ccccc1)C(=O)N[C@@H](COC(=O)[C@@H](CC=C)CC(=O)OC(C)(C)C)Cc1c[nH]c2ccccc12 | . | . | . | . | 39.9
COc1ccc(CC(=O)N2CCC(n3nccc3NC(=O)C3CC3)CC2)cc1 | . | . | / | . | .
CC(C)CN(C(=O)COC(=O)CSc1ccc([N+](=O)[O-])cc1)C1CCS(=O)(=O)C1 (stereo not drawn) | . | . | . | . | .
O=C(NC1CCCC1)C1CCCN1C(=O)Nc1ccc(Cl)cc1 (stereo not drawn) | . | 0.0 | . | . | .
CCOc1ccc(OCCCC(=O)N(CC)CC(=O)Nc2c(F)cccc2F)cc1 | 36 | . | . | . | .
O=C1CCC(C(=O)NCCN2C(=O)S/C(=C\c3cccnc3)C2=O)=NN1 | . | . | . | . | .
Nc1ncnc2oc(-c3ccco3)c(-c3ccco3)c12 | . | . | 52 | . | .
O=C(CCN1C(=O)S/C(=C\c2ccccc2)C1=O)Nc1ccc(S(=O)(=O)Nc2nccs2)cc1 | . | . | . | . | .
Cc1ccc(-c2ccc(/C=C(\C#N)C(N)=S)n2C)cc1 | 26 | . | / | . | .
C=CCn1c(SCc2c(C)noc2C)nc2sc(C)c(C)c2c1=O | 55.7 | . | . | . | .
N#Cc1c2nc3ccccc3nc2n2cc(NC(=O)c3ccc(F)cc3)ccc12 | / | / | . | . | /
CC(C)(C)OC(=O)N1CCCC(C(=O)Nc2cccc(C(=O)N3CCOCC3)c2)C1 (stereo not drawn) | / | / | . | . | /
COCCC(=O)N1CCC(Oc2ccc(C(=O)N3CCCC(CCCO)C3)cc2)CC1 (stereo not drawn) | 17.9 | . | / | . | .
Cc1ccc(N2C(=O)C3C4C=CC(CNC(=S)N5CCN(c6cccc(C)c6)C(C)C5)(O4)C3C2=O)cc1 (stereo not drawn) | . | . | 83 | . | /
COc1cc(/C=N/O)c(Br)cc1OCC(=O)Nc1ccccc1C | 16.6 | . | . | . | .
Cn1c(N)c(C(=O)COC(=O)C2Cc3ccccc3CN2S(C)(=O)=O)c(=O)n(C)c1=O (stereo not drawn) | / | / | 75.7 | / | /
CCCn1c(NC(=O)c2ccc(Br)cc2)nc2ccccc21 | . | . | 84.9 | . | .
COc1ccc(CNC(=O)CN2C(=O)c3ccc([N+](=O)[O-])cc3C2=O)cc1 | 23 | . | . | . | .
N#CC1=C2SCN(c3ccc(F)cc3)CN2C(=O)CC1c1cccc(F)c1 (stereo not drawn) | . | . | . | . | .
COc1ccc(-c2nnn(CC(=O)NCCc3ccc(OC)c(OC)c3)n2)cc1 | . | . | 38 | . | .
CC1CCCC(NS(=O)(=O)c2ccc3c(c2)OCCO3)C1C (stereo not drawn) | . | . | . | . | .
